Experimental data published in ChEMBL document CHEMBL1122693, “Biological activity and a modified synthesis of 8-amino-3-beta-D-ribofuranosyl-1,2,4-triazolo[4,3-a]pyrazine, an isomer of formycin” (1984).
≈ marks a conversion by molar mass, not a printed value. Where “and” joins values, the source holds several entries; their conditions need not be identical. Identical values can stand only once.

How the values were obtained:
[1] = Coronary vasoactivity as molar potency ratio (MPR), the quotient of ED50 of adenosine by that of the test nucleoside; format: functional
Method in brief: (§1)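 Dogs anesthetized with morphine-thiamylal-fluothane. MPR is ED50 of adenosine divided by ED50 of test nucleoside. Dog-to-dog variation in MPR about ±10%.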

Human alphaherpesvirus 1 = test: Compound was tested for antiviral activity against herpes simplex virus-1(KOS) in primary rabbit kidney cells; format: functional
Method in brief: (§2)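 Inhibition of virus-induced cytopathogenicity, scored as minimum inhibitory concentration (µg/mL) in the host cell monolayers listed: HSV-1 (KOS) and HSV-2 (G) in primary rabbit kidney cells; measles, reovirus type 1, parainfluenza type 3, Coxsackie B4 and Sindbis in Vero cells; Coxsackie and polio in HeLa cells. Minimum cytotoxic concentration taken as microscopically detectable alteration of normal cell morphology; highest concentration tested 400 µg/mL.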

[2] = tested on: Vesicular stomatitis virus; test: Compound was tested for antiviral activity (minimum inhibition concentration) in HeLa cells vesicular stomatitis virus (VSV); format: functional
Human respirovirus 3 = test: Compound was tested for antiviral activity (minimum inhibition concentration) in Vero cells parainfluenza virus type 3; format: functional; method in brief: as §2
[3] = tested on: Vesicular stomatitis virus; test: Compound was tested for antiviral activity against vesicular stomatitis virus in primary rabbit kidney cells; format: functional
Coxsackievirus B4 [4] = test: Compound was tested for antiviral activity (minimum inhibition concentration) in HeLa cells coxsackie virus type 4; format: functional; conditions: Enterovirus B; method in brief: as §2
Human alphaherpesvirus 2 = test: Compound was tested for antiviral activity against herpes simplex virus-2(G) in primary rabbit kidney cells; format: functional; method in brief: as §2
Sindbis virus = test: Compound was tested for antiviral activity (minimum inhibition concentration) in Vero cells sindbis virus; format: functional; method in brief: as §2
Coxsackievirus B4 [5] = test: Compound was tested for antiviral activity (minimum inhibition concentration) in Vero cells coxsackie virus type B4; format: functional; conditions: Enterovirus B; method in brief: as §2
Vaccinia virus = test: Compound was tested for antiviral activity against vaccinia virus in primary rabbit kidney cells; format: functional; conditions: Orthopoxvirus vaccinia
[6] = tested on: Mammalian orthoreovirus 1; test: Compound was tested for antiviral activity (minimum inhibition concentration) in Vero cells reovirus type 1; format: functional; method in brief: as §2
Measles morbillivirus = test: Compound was tested for antiviral activity against measles virus in vero cells; format: functional; method in brief: as §2
Poliovirus 1 = test: Compound was tested for antiviral activity (minimum inhibition concentration) in HeLa cells polio virus type 1; format: functional; conditions: Enterovirus C
L1210 [7] = test: Effect of compound on the incorporation of nucleic acid precursor into L1210 cells (cpm x 10e-3), precursors used along with compound were [14C]-Adenosine; format: functional, Mus musculus
Method in brief: (§3)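 L1210 suspension cultures in RPMI 1640 with 10% horse serum, at 37 °C, preincubated 90 min with or without test compound at 1 mM. 14C-precursor (cytidine, uridine, adenosine or thymidine) then added to 0.04 µCi/mL final and incubated a further 30 min. Cells pelleted and Schmidt-Thannhauser fractionation gave acid-soluble, RNA and DNA fractions, counted by scintillation. Duplicate flasks; results as cpm ×10^-3 and % of control.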

L1210 [8] = test: Effect of compound on the incorporation of nucleic acid precursor into L1210 cells (cpm x 10e-3), precursors used along with compound were [14C]cytidine; format: functional, Mus musculus; method in brief: as §3
L1210 [9] = test: Effect of compound on the incorporation of nucleic acid precursor into L1210 cells (cpm x 10e-3),precursors used along with compound were [14C]cytidine; format: functional, Mus musculus; method in brief: as §3
[10] = Coronary vasoactivity (molar potency ratio (MPR), the quotient of ED50 of adenosine by that of the test nucleoside)Dog to dog variations in MPR are about +/-10%; format: functional; method in brief: as §1
L1210 [11] = test: Effect of compound on the incorporation of nucleic acid precursor into L1210 cells (cpm x 10e-3),precursors used along with compound were [14C]uridine; format: functional, Mus musculus; method in brief: as §3

## Nc1nnnc2c1ncn2[C@@H]1O[C@H](CO)[C@@H](O)[C@H]1O
[1]
  MPR: 0.15

## Nc1nccc2c1ncn2[C@@H]1O[C@H](CO)[C@@H](O)[C@H]1O
Human alphaherpesvirus 1
  MIC: 40 µg/mL (≈ 150 µM)
[2]
  MIC: 10 µg/mL (≈ 37.6 µM)
Human respirovirus 3
  MIC: 2 µg/mL (≈ 7.51 µM)
[3]
  MIC: 7 µg/mL (≈ 26.3 µM)
Coxsackievirus B4 [4]
  MIC: 40 µg/mL (≈ 150 µM)
Human alphaherpesvirus 2
  MIC: 10 µg/mL (≈ 37.6 µM)
Sindbis virus
  MIC: 40 µg/mL (≈ 150 µM)
Coxsackievirus B4 [5]
  MIC: 4 µg/mL (≈ 15 µM)
Vaccinia virus
  MIC: 7 µg/mL (≈ 26.3 µM)
[6]
  MIC: 4 µg/mL (≈ 15 µM)
Measles morbillivirus
  MIC: 40 µg/mL (≈ 150 µM)
Poliovirus 1
  MIC: 40 µg/mL (≈ 150 µM)

## Nc1ncnc2c1ccn2[C@@H]1O[C@H](CO)[C@@H](O)[C@H]1O
[1]
  MPR: 0.071

## Nc1ncnc2c([C@@H]3O[C@H](CO)[C@@H](O)[C@H]3O)[nH]nc12 [FORMYCIN]
Human alphaherpesvirus 1
  MIC: 4 µg/mL (≈ 15 µM)
[2]
  MIC: 10 µg/mL (≈ 37.4 µM)
Human respirovirus 3
  MIC: ≥ 40 µg/mL
[3]
  MIC: 2 µg/mL (≈ 7.48 µM)
[1]
  MPR: 0.043
Coxsackievirus B4 [4]
  MIC: ≥ 200 µg/mL
Human alphaherpesvirus 2
  MIC: 4 µg/mL (≈ 15 µM)
Sindbis virus
  MIC: ≥ 40 µg/mL
Coxsackievirus B4 [5]
  MIC: ≥ 40 µg/mL
Vaccinia virus
  MIC: 4 µg/mL (≈ 15 µM)
[6]
  MIC: ≥ 40 µg/mL
Measles morbillivirus
  MIC: ≥ 40 µg/mL
Poliovirus 1
  MIC: 10 µg/mL (≈ 37.4 µM)

## NC(=O)c1ncn([C@@H]2O[C@H](CO)[C@@H](O)[C@H]2O)n1 [RIBAVIRIN]
Human alphaherpesvirus 1
  MIC: > 400 µg/mL
[2]
  MIC: 20 µg/mL (≈ 81.9 µM)
Human respirovirus 3
  MIC: 10 µg/mL (≈ 40.9 µM)
[3]
  MIC: 20 µg/mL (≈ 81.9 µM)
Coxsackievirus B4 [4]
  MIC: 20 µg/mL (≈ 81.9 µM)
Human alphaherpesvirus 2
  MIC: > 400 µg/mL
Sindbis virus
  MIC: 40 µg/mL (≈ 164 µM)
Coxsackievirus B4 [5]
  MIC: 200 µg/mL (≈ 819 µM)
Vaccinia virus
  MIC: 20 µg/mL (≈ 81.9 µM)
[6]
  MIC: 100 µg/mL (≈ 409 µM)
Measles morbillivirus
  MIC: 20 µg/mL (≈ 81.9 µM)
Poliovirus 1
  MIC: 10 µg/mL (≈ 40.9 µM)

## Nc1nccn2c([C@@H]3O[C@H](CO)[C@@H](O)[C@H]3O)nnc12
Human alphaherpesvirus 1
  MIC: > 400 µg/mL
[2]
  MIC: 150 µg/mL (≈ 561 µM)
Human respirovirus 3
  MIC: 100 µg/mL (≈ 374 µM)
L1210 [7]
  RNA fraction: 24 and 19.8
L1210 [8]
  Total uptake: 128.8 and 161.7
[3]
  MIC: 100 µg/mL (≈ 374 µM)
Coxsackievirus B4 [4]
  MIC: > 400 µg/mL
Human alphaherpesvirus 2
  MIC: 200 µg/mL (≈ 748 µM)
L1210 [9]
  Total uptake: 50.4
Sindbis virus
  MIC: 300 µg/mL (≈ 1120 µM)
Coxsackievirus B4 [5]
  MIC: 200 µg/mL (≈ 748 µM)
[10]
  MPR: 0.0015
L1210 [11]
  Fraction: 24
Vaccinia virus
  MIC: 100 µg/mL (≈ 374 µM)
[6]
  MIC: 200 µg/mL (≈ 748 µM)
Measles morbillivirus
  MIC: 200 µg/mL (≈ 748 µM)
Poliovirus 1
  MIC: > 400 µg/mL

## Nc1ncnc2c1nnn2[C@@H]1O[C@H](CO)[C@@H](O)[C@H]1O
[1]
  MPR: 0.042
